Source: ChEMBL document CHEMBL1157487, “Discovery of potent CCR4 antagonists: Synthesis and structure-activity relationship study of 2,4-diaminoquinazolines” (Bioorg Med Chem, 2008)
pIC50: −log10 of the molar value.

Experiments:
[1] = target: T1, C-C chemokine receptor type 4 (Homo sapiens) (UniProt P51679); assay: Displacement of [125I]CCl22 from human CCR4 receptor expressed in mouse B300-19 cells at 1 uM by SPA; assay type: cell-based
T1 sequence (whole entry): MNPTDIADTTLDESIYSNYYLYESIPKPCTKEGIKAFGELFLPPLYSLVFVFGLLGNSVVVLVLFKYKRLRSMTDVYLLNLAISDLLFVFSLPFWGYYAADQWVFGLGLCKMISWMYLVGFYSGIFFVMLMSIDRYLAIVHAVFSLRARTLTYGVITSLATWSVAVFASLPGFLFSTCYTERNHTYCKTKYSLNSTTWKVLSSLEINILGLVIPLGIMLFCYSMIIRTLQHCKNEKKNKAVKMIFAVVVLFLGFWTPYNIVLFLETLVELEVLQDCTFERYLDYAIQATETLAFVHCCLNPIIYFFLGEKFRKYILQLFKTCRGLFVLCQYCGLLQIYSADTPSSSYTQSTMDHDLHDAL
How it was run: (§1)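 SPA on whole human CCR4-expressing B300-19 cells (2×10^5/well) with 25 pM [125I]CCL22 and WGA SPA beads, test compound, in 50 mM Hepes pH 7.4, 5 mM MgCl2, 1 mM CaCl2, 0.1% BSA; 2 h, 25 °C. Nonspecific binding defined with 10 nM unlabeled CCL22. Duplicate, four concentrations, usually two determinations averaged. IC50 by non-linear curve fitting.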

[2] = target: T1, C-C chemokine receptor type 4 (Homo sapiens); assay: Antagonist activity at human CCR4 receptor expressed in mouse B300-19 cells at 1 uM by [35S]GTPgammaS binding assay; assay type: functional, cell-based
How it was run: (§2)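 Membranes from human CCR4-expressing B300-19 cells (1 µg protein/well) with 150 pM [35S]GTPγS, 2 µM GDP, 3 nM MDC (CCL22), WGA SPA beads, test compound in 20 mM Hepes-NaOH pH 7.05, 100 mM NaCl, 5 mM MgCl2, 0.2% BSA; 1.5 h, 25 °C. Percent inhibition against no-compound and no-CCL22 controls. Duplicate, four concentrations, usually two determinations averaged. IC50 by non-linear fitting.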

[3] = target: T2, C-C chemokine receptor type 4 (Homo sapiens, UniProt P51679); assay: Antagonist activity at human CCR4 receptor expressed in mouse B300-19 cells by [35S]GTPgammaS binding assay; assay type: functional, cell-based; how it was run: as §2
T2 sequence (P51679 whole entry): T1 sequence (whole entry)

[4] = target: T1, C-C chemokine receptor type 4 (Homo sapiens); assay: Antagonist activity at human CCR4 receptor expressed in mouse B300-19 cells assessed as CCL22-induced chemotaxis by bioluminescent assay; assay type: functional, cell-based
How it was run: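 Stably transfected B300-19 cells (human CCR4 cDNA, G418 selection) at 5×10^6 cells/mL in RPMI 1640 with 0.1% BSA, pretreated with test compound; placed over 3 nM human CCL22 in 5-µm-pore polycarbonate filter chambers, 3 h, 37 °C, 5% CO2. Migrated cells quantified by ATP bioluminescence. Controls without compound or without CCL22. Triplicate, four concentrations. IC50 by non-linear curve fitting.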

[5] = target: T2, C-C chemokine receptor type 4; assay: Displacement of [125I]CCl22 from human CCR4 receptor expressed in mouse B300-19 cells by SPA; assay type: cell-based; how it was run: as §1
[6] = Cytotoxicity against CCR4 expressing mouse B300-19 cells at 3 uM after 12 hrs by alamar blue assay; assay type: cell-based; conditions: b300-19, 12 h
How it was run: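 CCR4-expressing B300-19 cells (5×10^4/well) in RPMI 1640 with 10% FBS, 2-mercaptoethanol and antibiotics, 37 °C, 5% CO2, exposed to 0.3–10 µM compound for 12 h, then Alamar Blue for 4 h; fluorescence read at excitation 570 and emission 600 nm. Viability relative to untreated wells; minimum cytotoxic dose is the concentration lowering viability below 70%.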

[7] = target: T3, C-C chemokine receptor type 4 (Mus musculus) (UniProt P51680); assay: Antagonist activity at mouse CCR4 receptor expressed in mouse B300-19 cells assessed as CCL22-induced chemotaxis by bioluminescent assay; assay type: functional, cell-based
T3 sequence (whole entry): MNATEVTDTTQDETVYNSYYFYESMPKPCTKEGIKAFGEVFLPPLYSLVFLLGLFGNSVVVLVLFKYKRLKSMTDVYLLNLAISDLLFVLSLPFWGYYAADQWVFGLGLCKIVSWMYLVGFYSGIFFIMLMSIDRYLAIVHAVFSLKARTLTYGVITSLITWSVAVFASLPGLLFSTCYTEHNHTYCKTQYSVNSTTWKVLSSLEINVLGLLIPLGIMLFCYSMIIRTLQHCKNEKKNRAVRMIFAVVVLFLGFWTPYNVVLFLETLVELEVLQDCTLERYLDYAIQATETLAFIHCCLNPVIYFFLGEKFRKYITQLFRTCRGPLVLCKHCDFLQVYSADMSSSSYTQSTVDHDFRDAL
How it was run: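 Chemotaxis of B300-19 stable transformants carrying mouse CCR4 cDNA, suspended at 5×10^6 cells/mL in RPMI 1640 plus 0.1% BSA with test compound; 1 nM mouse CCL22 in lower wells, 5-µm pore filters, 3 h at 37 °C, 5% CO2. Migrated cells counted by ATP bioluminescence. Triplicate at four concentrations. IC50 from non-linear curve fit.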

[8] = target: T1, C-C chemokine receptor type 4 (Homo sapiens); assay: Antagonist activity at human CCR4 receptor expressed in mouse B300-19 cells assessed as CCL22-induced chemotaxis at 1 uM by bioluminescent assay; assay type: functional, cell-based

Row | inhibition [1] [%] | inhibition [2] [%] | pIC50 [3] | Activity [4] [µM] | pIC50 [5] | Activity [7] [µM] | inhibition [8] [%] | SMILES | Activity [6]
1 | 11 | 7 |  |  |  |  |  | COc1cc2nc(N3CCCCC3)nc(NC3CCCCCC3)c2cc1OC | 
2 |  | 10 | 6.70 | 1.4 |  |  |  | c1ccc2c(NC3CCCCCC3)nc(N3CCC(N4CCCC4)CC3)nc2c1 | 
3 | < 0 | 16 |  |  |  |  |  | COc1cc2nc(NCCc3ccccc3)nc(NC3CCCCCC3)c2cc1OC | 
4 | 68 | 68 | 6.66 |  | 6.18 |  |  | COc1cc2nc(N3CCN(C(C)C)CC3)nc(NC3CCCCCC3)c2cc1OC | 
5 | 15 | 12 |  |  |  |  |  | COc1cc2nc(N3CCC(C)CC3)nc(NC3CCCCCC3)c2cc1OC | 
6 | 100 | 93 | 7.72 | 0.2 | 7.15 | 0.13 |  | COc1cc2nc(N3CCC(N4CCCC4)CC3)nc(NC3CCCCCC3)c2cc1OC | Toxic
7 | 2 | < 0 |  |  |  |  |  | COc1cc2nc(N3CCC(N4CCCC4)CC3)nc(N3CCOCC3)c2cc1OC | 
8 | 54 | 71 | 6.70 |  | 5.92 |  |  | COc1cc2nc(N3CCC(N4CCCC4)CC3)nc(NC3CCCCCCC3)c2cc1OC | 
9 | < 0 | 4 |  |  |  |  |  | COc1cc2nc(N3CCC(N4CCCC4)CC3)nc(NC3CCN(Cc4ccccc4)CC3)c2cc1OC | 
10 | 8 | 8 |  |  |  |  |  | COc1cc2nc(NCCCN3CCCC3=O)nc(NC3CCCCCC3)c2cc1OC | 
11 | 77 | 65 | 6.59 |  | 6.14 |  |  | COc1cc2nc(N3CCC(N(C)C)CC3)nc(NC3CCCCCC3)c2cc1OC | 
12 | < 0 | 13 |  |  |  |  |  | COc1cc2nc(NCc3ccccc3)nc(NC3CCCCCC3)c2cc1OC | 
13 | < 0 | 13 |  |  |  |  |  | COc1cc2nc(N3CCN(C)CC3)nc(NC3CCCCCC3)c2cc1OC | 
14 | 8 | < 0 |  |  |  |  |  | COc1cc2nc(N3CCOCC3)nc(NC3CCCCCC3)c2cc1OC | 
15 |  | 10 | 7.89 | 0.12 |  | 0.22 |  | COc1ccc2c(NC3CCCCCC3)nc(N3CCC(N4CCCC4)CC3)nc2c1 | 
16 | < 0 | 10 |  |  |  |  |  | COc1cc2nc(N3CCC(N4CCCC4)CC3)nc(NCc3ccccc3)c2cc1OC | 
17 | 54 | 71 | 6.32 |  | 5.72 |  |  | COc1cc2nc(N3CCC(N4CCCC4)CC3)nc(NC3CCCCC3)c2cc1OC | 
18 | 3 | < 0 |  |  |  |  |  | COc1cc2nc(N3CCC(O)CC3)nc(NC3CCCCCC3)c2cc1OC | 
19 | < 0 | 11 |  |  |  |  |  | COc1cc2nc(N3CCC(N4CCCC4)CC3)nc(NC3CCC(C(C)(C)C)CC3)c2cc1OC (stereo unspecified) | 
20 | 0 | 10 | 7.74 | 0.12 |  | 0.35 |  | COc1cc2nc(N3CCC(N(C)C4CCCC4)CC3)nc(NC3CCCCCC3)c2cc1OC | 
21 | < 0 | 1 |  |  |  |  |  | COc1cc2nc(N3CCC(Cc4ccccc4)CC3)nc(NC3CCCCCC3)c2cc1OC | 

Row | inhibition [1] [%] | inhibition [2] [%] | pIC50 [3] | Activity [4] [µM] | pIC50 [5] | Activity [7] [µM] | inhibition [8] [%] | SMILES | Activity [6]
22 | 16 | 35 |  |  |  |  |  | COc1cc2nc(NCCCN3CCCC3)nc(NC3CCCCCC3)c2cc1OC | 
23 | 6 | < 0 |  |  |  |  |  | COc1cc2nc(NC(C)C)nc(NC3CCCCCC3)c2cc1OC | 
24 | 19 | 8 |  |  |  |  |  | COc1cc2nc(N3CCC(N4CCCC4)CC3)nc(N3CCCCC3)c2cc1OC | 
25 | 7 | 7 |  |  |  |  |  | COc1cc2nc(N3CCN(c4ccccc4)CC3)nc(NC3CCCCCC3)c2cc1OC | 
26 | 16 | 16 |  |  |  |  |  | COc1cc2nc(N3CCC(N4CCCC4)CC3)nc(NC3CCCCNC3=O)c2cc1OC (stereo unspecified) | 
27 |  | 10 | 7.51 | 0.41 |  | 0.8 |  | COc1ccc2nc(N3CCC(N4CCCC4)CC3)nc(NC3CCCCCC3)c2c1 | 
28 |  | 10 | 6.29 |  |  |  | 12 | COc1cc2nc(C3CCN(C4CCCCC4)CC3)nc(NC3CCCCCC3)c2cc1OC | 
29 | < 0 | < 0 |  |  |  |  |  | COc1cc2nc(N(C)CCc3ccccc3)nc(NC3CCCCCC3)c2cc1OC | 
30 | < 0 | 17 |  |  |  |  |  | COc1cc2nc(N3CCC(C(N)=O)CC3)nc(NC3CCCCCC3)c2cc1OC | 
31 | 0 | 10 | 7.26 | 0.23 |  | 0.21 |  | COc1cc2nc(N3CCN(C4CCCCC4)CC3)nc(NC3CCCCCC3)c2cc1OC | 
32 | < 0 | 0 |  |  |  |  |  | COc1cc2nc(NCc3cccs3)nc(NC3CCCCCC3)c2cc1OC | 
33 | 0 | 10 | 7.49 | 0.31 |  | 0.6 |  | COc1cc2nc(N3CCC(N4CCC(F)CC4)CC3)nc(NC3CCCCCC3)c2cc1OC | 
34 | 4 | 7 |  |  |  |  |  | COc1cc2nc(N3CCC(N4CCCC4)CC3)nc(NCCc3ccccc3)c2cc1OC | 
35 | 18 | 1 |  |  |  |  |  | COc1cc2nc(NCCN3CCCCC3)nc(NC3CCCCCC3)c2cc1OC | 
36 | 100 | 92 | 7.74 | 0.14 | 7.14 | 0.039 |  | COc1cc2nc(N3CCC(N4CCCCC4)CC3)nc(NC3CCCCCC3)c2cc1OC | 
37 | < 0 | < 0 |  |  |  |  |  | COc1cc2nc(N3CCC(N4CCCC4)CC3)nc(N(C)C)c2cc1OC | 
38 | 4 | < 0 | 7.89 | 0.1 |  |  |  | COc1cc2nc(N3CCC(NC4CCCC4)CC3)nc(NC3CCCCCC3)c2cc1OC | 
39 | 6 | 10 |  |  |  |  |  | CCOC(=O)N1CCC(Nc2nc(N3CCC(N4CCCC4)CC3)nc3cc(OC)c(OC)cc23)CC1 | 
40 | < 0 | 3 |  |  |  |  |  | CCNc1nc(N2CCC(N3CCCC3)CC2)nc2cc(OC)c(OC)cc12 | 
41 | 17 | 18 |  |  |  |  |  | COc1cc2nc(N3CCC(N4CCCC4)CC3)nc(NC3CCCC3)c2cc1OC | 
